Laboratory results from ChEMBL document CHEMBL1135484, “Structural features of azidopyridinyl neonicotinoid probes conferring high affinity and selectivity for mammalian alpha4beta2 and Drosophila nicotinic receptors” (J Med Chem, 2002).

Key:
[1] = molecular target: Neuronal acetylcholine receptor; alpha4/beta2; test: Potency to displace [3H]nicotine binding to Nicotinic acetylcholine receptor alpha4-beta2 immuno-isolated from M10 cells; assay type: cell-based, Gallus gallus
[2] = Potency to displace [3H]IMI binding to Nicotinic acetylcholine receptor from Drosophila head membranes; set-up: species or system Drosophila melanogaster
In short: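 Drosophila head membranes as receptor source, competition against [3H]IMI binding; IC50 (concentration giving 50% inhibition of specific binding) fitted by iterative nonlinear least-squares regression.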

[3] = system: Drosophila melanogaster; test: Selectivity ratio of Ki of Nicotinic acetylcholine receptor of Drosophila to Nicotinic acetylcholine receptor alpha4-beta2

| SMILES | Ki [1] [nM] | Ki [2] [nM] | Selectivity [3] |
| --- | --- | --- | --- |
| [N-]=[N+]=Nc1ccncc1Cn1ccnc1N[N+](=O)[O-] | 95800 | 3600 | 27 |
| [N-]=[N+]=Nc1cc(Cl)ncc1Cn1ccsc1=N | 110 | 3200 | 29 |
| Clc1ccc(C2CC3CCC2N3)cn1 (stereo unspecified) [EPIBATIDINE] |  | 220 |  |
| [N-]=[N+]=Nc1cc(CN2CCN=C2N)cnc1Cl | 2.6 | 5700 | 2190 |
| O=[N+]([O-])/N=C1\NCCN1Cc1ccc(Cl)nc1 [IMIDACLOPRID] |  | 2.2 | 327 |
| [N-]=[N+]=Nc1cc(Cn2ccnc2N[N+](=O)[O-])cnc1Cl | 300 | 13 | 23 |
| N#C/N=c1\sccn1Cc1cnc(Cl)c(N=[N+]=[N-])c1 | 120 | 28 | 4.3 |
| O=[N+]([O-])NC1=NCCN1Cc1ccc(Cl)nc1 [IMIDACLOPRID] | 720 |  |  |
| [N-]=[N+]=Nc1cc(CN2CCN/C2=N\[N+](=O)[O-])cnc1Cl [5-AZIDOIMIDACLOPRID] |  | 24 | 14 |
| O=[N+]([O-])Nc1nccn1Cc1ccc(Cl)nc1 [DEHYDROIMIDACLOPRID] | 470 | 0.85 | 553 |
| [N-]=[N+]=Nc1cncc(Cn2ccnc2N[N+](=O)[O-])c1 | 5400 | 540 | 10 |
| N=C1NCCN1Cc1ccc(Cl)nc1 [DESNITROIMIDACLOPRID] | 2.2 | 800 | 364 |
| O=[N+]([O-])/N=c1\sccn1Cc1ccc(Cl)nc1 | 170 | 0.35 | 486 |
| N#C/N=c1\sccn1Cc1ccc(Cl)nc1 [THIACLOPRID OLEFIN] | 120 | 1.4 | 86 |
| [N-]=[N+]=Nc1cc(CN2CCNC2=N[N+](=O)[O-])cnc1Cl [5-AZIDOIMIDACLOPRID] | 340 |  |  |
| [N-]=[N+]=Nc1cc(Cn2ccs/c2=N\[N+](=O)[O-])cnc1Cl | 170 | 3.9 | 44 |
| [N-]=[N+]=Nc1cc(Cl)ncc1Cn1ccnc1N[N+](=O)[O-] | 16900 | 460 | 37 |
| N=c1sccn1Cc1ccc(Cl)nc1 | 0.39 | 100 | 256 |
| CN1CCC[C@H]1c1cccnc1 [NICOTINE] |  | 2000 |  |
| [N-]=[N+]=Nc1ccncc1Cn1ccsc1=N | 820 | 30000 | 36 |
| [N-]=[N+]=Nc1cc(Cn2ccsc2=N)cnc1Cl | 0.47 | 750 | 1600 |
| [N-]=[N+]=Nc1cncc(Cn2ccsc2=N)c1 | 8.3 | 7200 | 867 |
